# Screening results deposited in PubChem by several laboratories.
# b-catenin transl: modulators of beta-catenin nuclear translocation, primary screen, imaging, HeLa cells, immunofluorescence, high-content; nuclear translocation activity, % at 5 µM; actives 0.3% (n = 190,000);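 active means nuclear translocation activity above 50% at 5 µM, with a well cell count of 50 or more; inconclusive means wells under 50 cells across six images, flagged as toxic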;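 further: per-cell ratio of nuclear to cytoplasmic median beta-catenin stain intensity; plate controls were DMSO negative control for no effect and GSK-3 inhibitor IX positive control for full effect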
#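 Signal – beta-catenin immunofluorescence imaging with DAPI · Test system – human HeLa cell line · Dosing – 5 µM primary single dose, 0.1% DMSO, 0.02–20 µM confirmation series · Measure – % activation, nuclear-to-cytoplasmic median beta-catenin signal ratio per cell · Incubation – 24 h compound exposure at 37°C, 5% CO2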
# CHOP inh: inhibitors of CHOP promoter induction, primary screen, cell-based, unfolded protein response, luciferase reporter; inhibition, % at 10 µM; actives 3.8% (n = 220,000); AID 2732, 2010; CHO-K1 CHOP-promoter luciferase, tunicamycin-induced, 15-18 h;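 active means compounds that reduced the stress-induced luciferase reporter signal by more than about 70% of percent inhibition, limit read from the data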;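 further: 0% = tunicamycin plus vehicle and 100% = wells without tunicamycin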
# Autophagy mod: autophagy modulators in MEF cells, primary screen, imaging, high-content, MEF GFP-LC3; MEF GFP-LC3 puncta imaging; test concentration mostly 10 µM; calls only at 10 µM (by protocol); actives 0.98% (n = 190,000); AID 463193, 2010;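 active means percentage of spot-positive cells more than 3 SD above its plate mean, without a fluorescence outlier flag or 80% toxicity; inconclusive means no clear call, values can overlap the other calls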;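 further: spot-positive cell cutoff set from DMSO-treated cells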
# MT stabilizer: microtubule stabilizers in HeLa cells, primary screen, imaging, high-content imaging. actives 0.83% (n = 200,000). % tubulin-high responders, % at 10 µM. AID 2205, 2009. HeLa tubulin immunostaining HCS, 24 h; share of cells brighter than vehicle mean+2SD;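 active means plate Z-score above 3 for both tubulin-high and condensed-nucleus cell shares, with cell loss under 80%, at 10 µM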;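 further: anti alpha tubulin signal scored within the nucleus-defined area of each cell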
# L major viab: Leishmania major promastigote growth inhibition, primary screen; Leishmania major promastigotes, resazurin fluorescence viability; actives 9% (n = 200,000); inhibition, % at 10 µM; in the data active means inhibition above about 50%;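 further: promastigotes grown with compound for 44 hours at 28 °C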
# Dynein cargo inh: inhibitors of GR-EGFP nuclear translocation, primary screen, dynein cargo transport inhibitor project, imaging, high-content, 3617.4 mouse cells | test concentration mostly 20 µM; stimulated with dexamethasone, 1 µM; active compounds read low | actives 0.47% (n = 220,000) | z-score, hits read low | AID 1381, 2008;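 active means plate z-score of nuclear minus cytoplasmic receptor signal below a set negative limit, without overly bright fluorescence or cell loss, cut at about -3.5 in these data, passing the limit was not always enough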;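 further: z-score of nuclear minus cytoplasmic ring GR-EGFP intensity difference per well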
#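 Buffer or medium: Induction medium lacking tetracycline, stripped serum | Also added: Dexamethasone agonist, 1.0 µM final, for 30 min | Timing: 48 h induction, 1 h compound, 30 min dex at 37 °C | Detection: Formaldehyde fixation, Hoechst nuclear stain, 10x automated fluorescence imaging | Measure: Nuclear versus cytoplasmic GR-EGFP signal, averaged per well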
# Dynein confirm: dynein cargo transport inhibitors, GR-EGFP translocation, confirmation, imaging, high-content imaging, GR-EGFP cells | calls only at 20 µM | shares compounds with Dynein cargo inh | 3617.4 GR-EGFP nuclear translocation imaging, dexamethasone-induced | AID 463116, 2010 | actives 69% (n = 1,000);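 active means inhibition of receptor movement into the nucleus at or above a set limit in both runs, with normal cell brightness and cell count; inconclusive means limit reached in only one run, brightness and count normal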;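 further: dexamethasone at 1 µM final in well for 30 min; nuclear minus cytoplasmic GR-EGFP mean intensity difference in channel 2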
# An asterisk follows results filed as active; i = inactive; ? = inconclusive; / = no result shown; + = active, no number. Only some compounds are listed: those with a hit (about 12% of all), similar ones and a draw of the others.
SMILES,b-catenin transl,CHOP inh,Autophagy mod,MT stabilizer,L major viab,Dynein cargo inh,Dynein confirm
O=c1cc(N=Nc2ccc(Cl)cc2)[nH]c(=O)[nH]1,2,105*,/,/,/,-4.5*,+
COc1ccc(N2C(=O)CC(Sc3ncn[nH]3)C2=O)c(OC)c1 (stereo unspecified),-2,91*,i,2,10,-4*,+
Cn1c(=O)c(NCCO)c2c3c(cccc31)C(=O)c1ccccc1-2,/,38,i,1,6,-6.9*,+
COc1ccc(C2C(C#N)=C(N)Oc3c2oc(CO)cc3=O)cc1 (stereo unspecified),-3,2,i,6,-5,0.47,/
CCOC(=O)C(=Cc1c[nH]c2ccc(S(=O)(=O)N(C)C)cc12)C(=O)OCC,1,-122,/,/,/,-4.7*,+
N=c1n(CCN2CCCCC2)c2ccccc2n1CC(=O)c1ccc(Cl)c(Cl)c1,1,11,/,/,/,-3.6*,i
COc1cc(/C=C2\SC(=S)N(N(C)c3ccccc3)C2=O)ccc1O,-1,1,/,/,/,-0.71,/
CCc1c(C)nc2ncnn2c1N1CCN(S(=O)(=O)c2ccc(OC)cc2)CC1,3,12,i,1,11,0.18,/
CC1(C)CC(=O)C2=C(C1)Oc1nc3ccccc3cc1C2C(C#N)C#N (stereo unspecified),-1,63,i,5,100*,-4.4*,+
Oc1ccccc1-c1nc(NCc2ccco2)c2ccccc2n1,-8,33,i,5,29,2.1,/
OC(COc1ccc(OCC(O)CN2CCCCCC2)cc1)CN1CCCCCC1 (stereo unspecified),1,-6,i,4,30,3,/
O=C1C=CC(=O)N1c1ccc(O)cc1,1,5,/,/,/,-4,i
O=C(Nc1ccc2oc(=O)ccc2c1)c1ccc(-c2ccc(Cl)cc2)o1,3,-17,i,3,-4,-0.76,/
CCOC(=O)c1[nH]c(CO)c(C(=O)OCC)c1C,-2,7,/,/,/,-0.31,/
O=C1/C(=C/c2ccccc2)SC(=S)N1C1CCS(=O)(=O)C1 (stereo unspecified),1,9,/,/,/,-0.66,/
CCOC(=O)CSC1=NC(=O)/C(=C\c2ccc(Cl)cc2)S1,-4,-4,i,1,-8,-4.1*,i
O=C(CCl)N(Cc1ccccc1)c1ccccc1,5,-83,i,2,79*,-5.3*,+
CCCCN(C)C1=CC2=CC(=C(C#N)C#N)CCC2CC1 (stereo unspecified),9,-7,?,4,33,-8.1*,+
N/C(=C\C(=O)c1cc(Cl)ccc1O)C(Cl)(Cl)Cl,0,65,/,/,/,-5*,+
Cc1ccccc1OCC(O)CN1CCCCC1 (stereo unspecified),-1,-23,i,2,13,-0.41,/
Cc1[nH]c2ccccc2c1C(O)CN1CCC2(CC1)OCCO2 (stereo unspecified),0,-7,/,/,/,0.11,/
Cc1ccc(CNC(=O)Cc2ccc(-c3ccccc3)cc2)cc1,/,4,i,16,2,1.2,/
Cc1cc(NCCCN2CCOCC2)n2ncc(-c3ccccc3)c2n1,-1,4,i,4,32,0.53,/
Cc1ccc(-c2csc(NC(=O)Cc3ccc(F)cc3)n2)o1,2,19,i,3,23,-3.9*,i
Cc1ccc(CS(=O)(=O)Cc2ccc(C(=O)NCc3cccs3)o2)cc1,-1,8,i,3,-2,1.8,/
SMILES,b-catenin transl,CHOP inh,Autophagy mod,MT stabilizer,L major viab,Dynein cargo inh,Dynein confirm
O=c1c(C(c2nnnn2C2CCCCC2)N2CCCCC2)coc2ccc(Cl)cc12 (stereo unspecified),0,3,i,6,62*,-4*,+
O=C(NCc1cccnc1)/C(=C\c1ccc(-c2cccc(Cl)c2)o1)S(=O)(=O)c1ccccc1,17,43,i,52*,100*,-4.3*,+
COc1ccc(CS(=O)(=O)/C(Cl)=C(/Cl)C(=O)Nc2ccc(OC)nc2)cc1,/,/,i,1,32,-4.6,+
CCCCN1C(=O)/C(=C/C=C2\N(C)c3ccccc3C2(C)C)SC1=S,13,38,+,11,18,-5,i
CCCN1CC=C2C(C#N)=C(N)C(C#N)(C#N)C(c3cccc(OC)c3OC)C2C1 (stereo unspecified),2,2,?,3,20,-1.8,/
Cc1ccc(-n2c(N)c(-c3nc4ccccc4n3C)sc2=S)cc1,0,14,i,17,2,10,/
Cc1ccccc1NCCNc1ccccc1C,/,-17,i,1,-1,0.87,/
CC(C)C(=O)N1CCN(c2ccc(NC(=O)c3ccc([N+](=O)[O-])o3)cc2Cl)CC1,7,16,i,53*,101*,-4.2*,+
COC(CNC(=O)c1ccc2c3c(onc13)-c1ccccc1C2=O)OC,4,-68,/,/,/,-4.9*,+
NC(=O)/C=C/C(=O)Nc1ccc(Cl)cc1,0,-32,i,2,7,-3.7*,i
Cc1cc2c(cc1C)NC(CC(=O)NCc1ccccc1)C(=O)N2 (stereo unspecified),-2,-5,i,3,4,-3.7,i
COC(=O)/C(=C/c1cccnc1)NC(=O)c1ccccc1,-3,0,i,4,-4,-0.63,/
CCOc1cc(/C=C\[N+](=O)[O-])ccc1OCC(=O)N1CCOCC1,1,-24,i,3,11,-5.7*,+
COC(=O)c1ccc(C(=O)OC)c(-n2c(=O)c3ccccc3c3ccccc3c2=O)c1,2,-20,i,3,-5,-5.1*,+
CC(C)c1nc2c(c(=O)c3ccccc3n2C)c(=O)n1CCc1ccccc1,-4,9,/,/,/,0.3,/
Cc1ccc(C(=O)N/N=C2\CC3CC=CC23)c(C)c1 (stereo unspecified),0,4,i,6,-5,-0.73,/
Cc1ccc(C(=O)NC(C#N)=C(Cl)Cl)cc1,0,80*,i,6,15,-4.3*,+
O=S(=O)(c1ccccc1)c1cnn2c(C(F)(F)F)cc(-c3ccccc3)nc12,/,12,i,2,4,-0.41,/
O=C(Oc1ccccc1)c1cccc(COC(=O)c2cnccn2)c1,/,60,i,3,-5,-4.1,i
